ChEMBL document CHEMBL4043064, “Pharmacophore-Based Repositioning of Approved Drugs as Novel Staphylococcus aureus NorA Efflux Pump Inhibitors” (J Med Chem, 2017)
Active and inactive are the calls of the source. The rule behind the calls is not given here.

What was measured:
[1] = biological target: T1, Quinolone resistance protein NorA (Staphylococcus aureus) (UniProt P0A0J7); assay: Inhibition of Staphylococcus aureus SAK2378 norA assessed as potentiation of CPX-induced antimicrobial activity up to 100 ug/ml by checkerboard assay
T1 sequence (whole entry): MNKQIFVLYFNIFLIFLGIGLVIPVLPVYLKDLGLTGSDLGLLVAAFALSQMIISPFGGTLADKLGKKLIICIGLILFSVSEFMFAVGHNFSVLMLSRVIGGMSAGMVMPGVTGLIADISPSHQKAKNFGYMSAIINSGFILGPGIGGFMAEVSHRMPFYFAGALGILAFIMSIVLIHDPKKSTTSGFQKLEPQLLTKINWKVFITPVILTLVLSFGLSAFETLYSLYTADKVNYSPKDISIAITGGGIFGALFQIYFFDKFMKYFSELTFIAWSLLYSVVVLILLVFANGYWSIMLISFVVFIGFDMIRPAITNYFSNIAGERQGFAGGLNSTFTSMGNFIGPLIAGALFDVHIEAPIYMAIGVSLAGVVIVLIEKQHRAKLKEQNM
In short: (§1)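 Checkerboard microdilution of compound against CPX, with MICs set by CLSI microdilution. Applies to S. aureus SA-1199B and SA-K2378. Compound alone was tested up to 100 µg/mL. The read-out is fold reduction of the CPX MIC.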

[2] = biological target: T1, Quinolone resistance protein NorA (Staphylococcus aureus); assay: Inhibition of NorA in Staphylococcus aureus SA1199B harboring GrlA A116E mutant assessed as potentiation of CPX-induced antimicrobial activity up to 100 ug/ml by checkerboard assay; in short: as §1
[3] = biological target: T1, Quinolone resistance protein NorA (Staphylococcus aureus); assay: Inhibition of NorA in Staphylococcus aureus SA1199B harboring GrlA A116E mutant assessed as inhibition of ethidium bromide efflux at 50 uM measured after 5 mins by fluorometric method relative to control
In short: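 S. aureus SA-1199B; test compounds at 50 µM. EtBr loss was measured fluorometrically in their presence and compared with their absence to give percentage reduction in efflux.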

[4] = biological target: Quinolone resistance protein NorA (Staphylococcus aureus, UniProt P0A0J7, A116E); assay: Inhibition of NorA in Staphylococcus aureus SA1199B harboring GrlA A116E mutant assessed as inhibition of ethidium bromide efflux after 5 mins by fluorometric method
In short: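 S. aureus SA-1199B; EtBr loss measured fluorometrically, with compound present versus absent, giving percentage reduction in efflux. Increasing inhibitor concentrations were tested, and IC50 was read by inspecting the dose-response plots.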

SMILES | inhibition [1] | inhibition [2] | inhibition [3] | IC50 [4]
CCCOc1ccc(-c2cc(OCCN(CC)CC)c3ccccc3n2)cc1 | Active | Active | – | –
Cc1ccc(-n2nc(C(C)(C)C)cc2NC(=O)Nc2ccc(OCCN3CCOCC3)c3ccccc23)cc1 | – | – | 47% | –
CCN(CCCCOC(=O)c1ccc(OC)c(OC)c1)C(C)Cc1ccc(OC)cc1 (centres undefined) | – | – | 45.2% | –
COC(=O)[C@H]1[C@H]2C[C@@H]3c4[nH]c5cc(OC)ccc5c4CCN3C[C@H]2C[C@@H](OC(=O)c2cc(OC)c(OC)c(OC)c2)[C@@H]1OC | Active | Active | – | –
COC(=O)C1=C(C)NC(C)=C(C(=O)OCCN(C)Cc2ccccc2)C1c1cccc([N+](=O)[O-])c1 (centres undefined) [NICARDIPINE] | – | – | 77.1% | 22.8 µM
Cc1nc(Nc2ncc(C(=O)Nc3c(C)cccc3Cl)s2)cc(N2CCN(CCO)CC2)n1 [DASATINIB] | – | – | 95.8% | 11.5 µM
COc1cc2ncnc(Nc3ccc(F)c(Cl)c3)c2cc1OCCCN1CCOCC1 [GEFITINIB] | – | – | 94.2% | 9.7 µM
CCCc1nn(C)c2c(=O)[nH]c(-c3cc(S(=O)(=O)N4CCN(C)CC4)ccc3OCC)nc12 | – | – | 22.9% | –
CCOC(=O)Nc1ccc2c(c1)N(C(=O)CCN1CCOCC1)c1ccccc1S2 | – | – | 23.7% | –
